Compounds with a hit are over-represented: about 3.9% of the library has one in this group of screens.
DNA FID counter: compounds displacing fluorescent DNA intercalator, primary screen, artefact control for HCV NS3 helicase inhibitor project, biochemical, FID fluorescence; DNA fluorescent intercalator displacement; inhibition, % at 7.9 µM; 290,000 compounds, 0.17% hits; AID 1845, 2009; in the data active = inhibition above about 37%;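 also: higher means more ethidium bromide displaced from hairpin DNA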
NS3 helicase inh: inhibitors of HCV NS3 helicase, primary screen, biochemical, Cy5 molecular beacon fluorescence; inhibition, % at 10.9 µM; 290,000 compounds, 0.56% hits; NS3 helicase DNA unwinding; Hepatitis C virus NS3 helicase;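 active = inhibition above the mean of all tested compounds plus 3 SD, set per campaign, cut at about 35% in these data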
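Assay system: hepatitis C virus NS3 helicase domain fragment enzyme. Also added: annealed dual-labelled DNA beacon duplex, ATP-started. Timing: 1 h reaction at 25 °C, ATP-initiated. Technique: Cy5 fluorescence at 0 and 60 min, beacon hairpin quenching. Evaluation: % inhibition of unwinding. Replication: one well per compound.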
HSP90 inh: HSP90 inhibitors, primary screen, cell lysate, luminescence; AID 1789, 2009; Heat shock protein HSP 90 (rabbit reticulocyte lysate; luciferase refolding); 290,000 compounds, 0.91% hits; Rabbit reticulocyte lysate, luciferase refolding luminescence, 3 h; inhibition, % at 5.6 µM;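 active = inhibition above the screen-wide mean plus 3 SD, computed separately per campaign, cut at about 16% in these data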;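 also: inhibitors lower the luminescence because luciferase stays unfolded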
HSF1 activator: HSF-1 activators, primary screen, NIH3T3-HGL cells, MG132 stress, luminescence, single point. 300,000 compounds, 1.7% hits. AID 504408, 2011. activation, % at 9 µM. NIH3T3-HGL HSF-1 luciferase reporter, 8 h; 100% = twice DMSO control signal;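 active = mean replicate activation of at least 50% with a set share of replicates each reaching 50%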
HCV core dimer: inhibitors of HCV core protein dimerization, primary screen, biochemical, TR-FRET, high-throughput. TR-FRET GST/Flag-core106 dimerization, 1536-well. inhibition, % at 5 µM. 300,000 compounds, 0.33% hits;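 active = inhibition above the mean of all tested compounds plus 3 SD, set per screening campaign, cut at about 45% in these data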
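Material: Tagged HCV core106 pair (GST and Flag) | Amount: GST-core106 13.5 nM, Flag-core106 17 nM | Medium: KF-containing HEPES buffer, pH 7.45, DTT, CHAPS, BSA | Reagent: Eu donor and XL665 acceptor anti-tag antibodies | Schedule: 4 h at 22.5 °C | Technique: Time-resolved FRET, ex 340 nm, em 617 and 671 nm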
HSF1 inh: HSF1 inhibitors in luciferase reporter cells, primary screen, cell-based, NIH3T3, luminescence; AID 2098, 2009; activity change, negative = inhibition, % at 7.5 µM (by protocol); NIH3T3-HGL HSE-luciferase, MG132-induced, luminescence 8 h; stronger effect = lower value; 300,000 compounds, 0.77% hits;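 active = more than half of replicate wells show activity change below -50%, luminescence cut by over half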;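 also: luciferase reports HSF-1 transcriptional activity via heat shock element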
Hits are given with their value; - = inactive; . = not tested or not shown.

SMILES	DNA FID counter	NS3 helicase inh	HSP90 inh	HSF1 activator	HCV core dimer	HSF1 inh
COC(C(=O)N/N=C(\C)CC(=O)Nc1ccc(Cl)cc1C)c1ccccc1 (centres undefined)	-	-	-	122	-	-
NC(=O)COc1ccccc1	-	-	-	79	-	-
COc1ccccc1CN(Cc1nc2ccccc2c(=O)[nH]1)C(=O)Nc1cccc(C)c1	-	-	-	-	-	-
CCCCNC(=S)Nc1ccc(OC)nc1	-	-	-	65	-	-
CCOC(=O)c1[nH]c(C)c(C(=O)Nc2ccc(F)cc2)c1C	-	-	-	57	-	-
Cn1c(C(=O)Nc2ccc3c(c2)OCO3)cc2sccc21	-	-	-	66	-	-
Cc1nnc2ccc(N3CCN(c4cccc(C(F)(F)F)c4)CC3)nn12	-	-	-	-	-	-
CCOC(=O)C(C)Oc1cc(Cl)c(C=O)cc1OC (centres undefined)	-	-	-	51	-	-
CCOc1cccc(/C=N/NC(=O)c2ccc3c(c2)OCCO3)c1O	-	-	-	-	-	-
CCOc1ccc(NC2=NCC(=O)N2CCc2ccccc2)cc1	-	-	-	-	-	-
Cc1nnc(SCC(=O)NCc2ccccc2)[nH]c1=O	-	-	-	-	-	-
CCN(CC)c1ccc2cc(C(C)=O)c(=O)oc2c1	-	-	-	-	-	-
COCCn1c(=O)[nH]c(=O)c2c1nc(-c1cc(Br)c3c(c1)OCO3)n2Cc1ccccc1	-	-	-	58.9	-	-
Cc1ncc([N+](=O)[O-])n1CC(=O)Nc1ccc(F)cc1	-	-	-	-	-	-74
CC[C@@H](C)[C@H](NC(=O)OC(C)(C)C)c1nnc(S(=O)(=O)Cc2cc(C)ccc2C)o1	-	-	-	-	-	-66
NC(=O)c1cc2cc(Br)ccc2oc1=NCc1ccccc1	-	-	-	190	-	-
O=c1[nH]n(CC2COC3(CCCCC3)O2)c(=O)c2ccccc12 (centres undefined)	-	-	-	63	-	-
CCOc1ccc2nc(N(CCCN(C)C)C(=O)c3ccc4c(c3)CCCC4)sc2c1	39	-	-	-	-	-
O=C(/C=C/c1cccc([N+](=O)[O-])c1)N1CCN(c2ccccn2)CC1	-	-	-	-	-	-
CC(=O)N1CCC(=NNc2nc3ccccc3s2)CC1	-	-	-	-	-	-
Oc1ccc(/C=N/NC(=S)NC2CC3CCC2C3)cc1 (centres undefined)	-	-	-	-	-	-
CC1CC(C)(C)N(C(=O)NC2CCCCC2)c2ccccc21 (centres undefined)	-	-	-	57	-	-
COc1ccc(C2=NN3C(C2)c2ccccc2OC32C(=O)N(C)c3ccccc32)cc1 (centres undefined)	-	-	-	92	65	-
CCn1cc(CN2CCCC(C(=O)c3ccc(-c4ccccc4)cc3)C2)cn1 (centres undefined)	-	-	-	-	-	-
CCOC(=O)c1ccc(-n2c(CC)nc3ccccc3c2=O)cc1	-	-	-	-	-	-
SMILES	DNA FID counter	NS3 helicase inh	HSP90 inh	HSF1 activator	HCV core dimer	HSF1 inh
CC(=C/c1ccccc1)/C=N/NC(=O)c1cccs1	-	-	-	55	-	-
Cc1cccc(C)c1NC(=O)/C(C#N)=C/c1cccs1	-	-	-	-	-	-
CCc1ccc(NC2=NCC(c3ccccc3)S2)cc1 (centres undefined)	-	-	-	56	-	-
Cc1nc(CNC(=O)CC2C(=O)NCCN2Cc2ccoc2)nc2c1CCCC2 (centres undefined)	-	-	-	-	-	-
Cc1c(C(=O)Nc2ccc3c(c2)CCC3)cccc1[N+](=O)[O-]	-	-	-	57	-	-
O=[N+]([O-])c1ccc(CSc2nc3ncc(Br)cc3[nH]2)cc1	-	-	-	-	-	-
COc1cccc(NC(=O)Cn2c(=O)oc3cc(S(=O)(=O)N4CCCC4)ccc32)c1	-	-	-	-	-	-56
COc1ccccc1/C(O)=C(\C#N)c1nc2ccccc2[nH]1	-	-	-	-	-	-
Cc1cc(C)cc(OCC(O)CN2C(=O)NC(C)(C)C2=O)c1 (centres undefined)	-	-	-	64	-	-
COc1cc2nc(N3CCNCC3)nc(N)c2cc1OC	49	-	-	-	-	-
Clc1cccc(-c2cc3nc4c(c(NCc5ccco5)n3n2)CCCC4)c1	-	-	-	58	-	-
CCN(CC)c1ccc(NC(=O)/C=C\c2ccccc2Cl)cc1	-	-	-	.	-	.
CN(C)c1ccc(/C=N/NC(=S)NCc2ccco2)cc1	-	-	-	-	-	-
O=C(Nc1ccc(Cl)cc1)Nn1cnnc1	-	-	-	-	.	-
O=c1c(-c2ccc3c(c2)OCCO3)coc2cc(O)cc(O)c12	-	-	-	71	-	-
CC(=O)c1ccc(NC(=O)CCCN2C(=O)/C(=C/C(C)=C/c3ccccc3)SC2=S)cc1	-	-	-	70	-	-
O=C(N/N=C/c1ccc2c(c1)OCO2)C1CC1	-	-	-	-	-	-
FC(F)(F)c1cc(-c2cccs2)nc2cc(-c3ccccc3)nn12	-	-	-	-	-	-
CC(C)n1nnnc1-c1ccc(Cl)cc1	-	-	-	-	-	-
Cc1ccccc1-c1nc(CS(=O)(=O)CC(=O)NCCCN2CC(C)CC(C)C2)c(C)o1 (centres undefined)	37	-	-	-	-	-
COc1ccc(/C(N)=N/OC(=O)CSc2ccccc2)cc1OC	-	-	-	62	-	-
CCOC(=O)C1=C(c2ccccc2)NC(N)=NC1c1ccc(OCc2ccc(Cl)cc2)c(OC)c1 (centres undefined)	-	-	-	71	-	-
CC(/C=C\c1ccccc1)=C/C(=O)O	-	-	-	-	-	-
COc1ccc(Nc2nc(N3CCN(C)CC3)nc3ccccc23)c(OC)c1	46	-	-	-	-	-
CN(CC(=O)Nc1ccccc1Cl)C(=O)c1ccc(-c2cccc(C(F)(F)F)c2)o1	.	.	.	-	-	-
O=C(CN1C(=O)C2C3C=CC(C4CC34)C2C1=O)Oc1ccccc1 (centres undefined)	-	-	-	-	-	-
Cc1ccc(NC(=O)/C(C#N)=C/c2cccs2)c(C)c1	-	-	-	53	-	-
CCC(=O)Nc1ccc(-c2ccc(N3CCC(C)CC3)nn2)cc1	-	-	-	-	-	-
